Only some compounds are listed: those with a hit (about 3.1% of all), similar ones and a draw of the others.
PolyA inh: inhibitors of polyadenylation in S. cerevisiae | AID 1875 | 300,000 tested, 0.02% active | S. cerevisiae SKY197-pL101 polyadenylation reporter, beta-gal luminescence; efflux-impaired pdr1/pdr3 knockout yeast; score 100 = 6 SD above DMSO | activity score, % at 12 µM;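 active means lowest replicate activity score at least 50, where 100 means six control SD above control mean; inconclusive means lowest score under 50 but half or more replicates reach 50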;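 further: yeast exposed to compound for 9 h at 30 °C; higher score means more reporter readthrough which indicates perturbed polyadenylation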
Beta apoptosis: blocks beta cell apoptosis; INS-1E cytokine-induced death, ATP luminescence, 48 h; percent of positive-control rescue, neutral wells zero; protection from apoptosis, % (test concentration not listed); 300,000 tested, 0.8% active;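 active means Every replicate reaches about 75%, or at least half do and their mean reaches it too, limit read from the data; inconclusive means At least half of replicates reach the limit but their mean does not; inactive means Under half of replicates reach the limit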;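 further: 0% = cytokine-treated negative control wells and 100% = positive control rescue; higher means more ATP so stronger rescue from cytokine killing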
HIF act: HIF pathway transcriptional activation; 300,000 tested, 0.32% active; AID 1910; activation, % at 7.5 µM (by protocol); U2OS HRE-luciferase reporter, luminescence; normalized: DMSO 0%, desferrioxamine 100%;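 active means mean activation of at least 10% of the iron chelator positive control signal, with at least half of replicates also reaching 10%; inconclusive means mean and replicate majority disagree about reaching 10%; inactive means mean and most replicates under 10%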
Calb FLC: C. albicans growth modulation with fluconazole | 300,000 tested, 0.57% active | AID 1979 | C. albicans CaCi-2 (fluconazole-resistant clinical isolate) + fluconazole, Alamar Blue growth, 48 h | growth inhibition, % (concentration not given with the values);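 active means growth inhibition above about 58% in most replicates, limit read from the data, passing the limit was not always enough; inconclusive means exactly half the replicates above a set limit; inactive means most replicates below a set limit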;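 further: all wells also contain fluconazole at 8 µg/ml as a sub-toxic cotreatment; 0% = median of DMSO wells and 100% = median of geldanamycin control wells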
CSC inhib: blocks cancer stem cells. inhibition, % at 7.5 µM. cancer stem cell-like cells viability, luminescence. 300,000 tested, 1.1% active. AID 2717; in the data active means inhibition above about 75%; inconclusive means no clear call, values can overlap the other calls; tested in HMLE shEcad cells
T cruzi inh: T. cruzi replication inhibition. T. cruzi beta-gal in NIH3T3, luminescence, 90 h. inhibition, % (concentration not given with the values). 300,000 tested, 1.4% active. AID 1885;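 active means mean inhibition across valid replicates above about 55%, limit read from the data; inconclusive means mean below that limit but half or more replicates reach it; inactive means mean below it, under half of replicates reach it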;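 further: signal also drops with host cell toxicity which is not excluded here; 0% = plate median of DMSO wells and 100% = zero luminescence signal; higher percent means less beta-gal luminescence so fewer parasites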
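System – NIH/3T3 host cells with β-galactosidase reporter T. cruzi · Doses – single 50 nL compound addition per well in DMSO · Reagent – 5000 T. cruzi trypomastigotes/well · Medium – Low-serum DMEM with 2% FBS · Timing – ≥90 h infection period, 3 h prior cell attachment · Evaluation – parasite load inhibition, % · Technique – GalScreen luminescence, 60 min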
Numbers without * were called inactive; ? = inconclusive; nt = no result given.

SMILES | PolyA inh | Beta apoptosis | HIF act | Calb FLC | CSC inhib | T cruzi inh
CCN(Cc1ccccc1)S(=O)(=O)c1ccc(C(=O)N(CCCN(C)C)c2nc3cc4c(cc3s2)OCO4)cc1 | 2 | -5 | -1 | -1 | -19 | 37
CCOc1ccccc1Nc1nc(N2CCCC2)nc(N2CCOCC2)n1 | 6 | -2 | -1 | 2 | 5 | -4
O=C(N/N=C/c1ccc(O)cc1)c1cc(C23CC4CC(CC(C4)C2)C3)[nH]n1 | 23 | 1 | 0 | 10 | 80* | 36
Cc1cc(/C=C2/SC(=S)N(c3ccc([N+](=O)[O-])cc3)C2=O)c(C)n1-c1cccnc1 | -9 | 106* | 0 | 44 | 28 | 59*
CC(C)c1cc(-c2cc(-c3ccc(Cl)cc3)on2)nc(NC2CCCC2)n1 | 1 | 8 | 0 | 4 | 40 | 25
COc1cccc(C(=O)Nc2cc(C(=O)NCc3ccc(C)cc3)ccc2N2CCC3(CC2)CC(c2cccc(Br)c2)=NO3)c1 | nt | 3 | nt | nt | 7 | nt
Cn1ncc2c(Nc3ccc(Br)cc3)nc(Nc3ccc(Br)cc3)nc21 | -16 | 33 | 0 | 9 | 103* | 33
Clc1cccc(CSc2nnc(-c3cccnc3)n2Cc2ccco2)c1 | -8 | -7 | 0 | 25 | -21 | 1
CCC(C)Sc1cc(-c2nc3ccccn3c2NC2CCCCC2)ccc1OC (stereo unspecified) | 7 | 31 | -3 | 22 | 126* | 32
O=Nc1c2cc(-c3ccccc3)[nH]nc-2c2ccccc12 | 16 | nt | 1 | 31 | nt | -4
C[C@H](CO)N1C[C@H](C)[C@@H](CN(C)C(=O)Nc2ccc3c(c2)OCO3)Oc2ccc(NC(=O)Nc3ccc4c(c3)OCO4)cc2C1=O | nt | 2 | nt | nt | -7 | nt
Cc1csc2ncnc(N3CCN(S(=O)(=O)c4cccc(C(F)(F)F)c4)CC3)c12 | -14 | 95* | -1 | -6 | 3 | 1
CC(C)OCCCNC(=S)N1CCC(C(=O)c2ccc(Cl)cc2)CC1 | 1 | 102* | 1 | -5 | -4 | 11
COc1ccc(CN(CC2CCC(C(=O)O)CC2)C(=S)Nc2ccc(C)c(Cl)c2)cc1 (stereo unspecified) | -28 | -12 | 3 | 12 | -3 | 58*
O=S(=O)([N-]c1nc2ccccc2nc1-[n+]1ccc(CCCc2ccccc2)cc1)c1cccs1 | 16 | 0 | 0 | -1 | 11 | 20
COc1ccc(Nc2nc(NN)nc(Nc3ccc(OC)cc3)n2)cc1 | 3 | nt | 0 | 9 | nt | 4
CCCCCn1c(CN2CCN(CCO)CC2)nc2c1c(=O)n(C)c(=O)n2C | -7 | -5 | 0 | -2 | -7 | -2
O=C(NNc1ccc(Cl)cc1)C1CCC1 | -6 | -14 | 0 | 85* | 36 | -7
Cc1ccccc1C1c2[nH]c3ccccc3c2CCN1CCCn1cccn1 (stereo unspecified) | 8 | 1 | 0 | 5 | 2 | 8
O=C1CCCN1c1ccc(S(=O)(=O)NCCOc2ccccc2)cc1 | -2 | 2 | -2 | -15 | 6 | 5
FC(F)(F)c1cccc(Cn2c3[n+](c4ccc(C(F)(F)F)cc42)CCCCC3)c1 | -3 | 7 | 0 | -27 | -1 | 8
CCNc1nc(NC(C)C)nc(NC(C)(C)C)n1 | 11 | 37 | -39 | 83* | 0 | 51
O=C(NC(=S)Nc1cccc(C(F)(F)F)c1)c1csnn1 | 5 | -2 | 0 | 4 | 9 | 15
CN(CCc1ccccn1)Cc1ccc(Cl)cc1 | 12 | -4 | 0 | -3 | -18 | 56*
CNC[C@@H]1Oc2ccc(NC(=O)Nc3cccc4ccccc34)cc2C(=O)N([C@@H](C)CO)C[C@@H]1C | nt | 1 | nt | nt | 1 | nt
SMILES | PolyA inh | Beta apoptosis | HIF act | Calb FLC | CSC inhib | T cruzi inh
CCCCNC(=O)CCCN1C(=O)c2cccnc2Sc2ccccc21 | 8 | nt | -1 | 1 | nt | -11
CNS(=O)(=O)c1ccc(C(=O)NCC(=O)NC(C)c2cccs2)cc1 (stereo unspecified) | nt | -8 | nt | nt | nt | nt
NCCNc1ccc(C(=O)N2c3ccccc3Sc3ccccc32)cc1[N+](=O)[O-] | -5 | 24 | 2 | 4 | 92* | -1
O=C1C(Nc2ccccc2)=C(N2CCCCC2)C(=O)c2ccccc21 | 2 | 83* | 0 | 8 | 4 | 48
O=[N+]([O-])c1cccc(C=Nc2cccc3ccccc23)c1O | -15 | 6 | -23 | 101* | 23 | 12
COc1ccc(NC(=S)c2ccc(N(C)C)cc2)cc1 | -5 | -8 | 36* | -5 | -2 | -14
N#Cc1ccccc1NC(=O)COC(=O)/C=C/c1ccc(S(=O)(=O)N2CCOCC2)cc1 | nt | -3 | nt | nt | 1 | nt
CCOC(=O)C1CCN(CCC(=O)Nc2ccc(C)c(C)c2)CC1 | 6 | 1 | nt | -30 | 18 | nt
C=CCN(C(=O)CSc1nc2c(sc3ccccc32)c(=O)n1CCN(CC)CC)c1ccccc1 | -18 | 19 | 1 | 15 | nt | 82*
Cc1nc2ccc([N+](=O)[O-])cc2c(=O)n1Cc1ccc([N+](=O)[O-])cc1 | 7 | 3 | 0 | -3 | -9 | 34
O=[N+]([O-])c1cccc(-c2nnc(C34CC5CC(CC(C5)C3)C4)o2)c1 | -2 | -6 | 0 | -19 | -10 | 9
Cc1cc(C)n2nc(SCc3cccc(S(=O)(=O)N(C)C)c3)nc2n1 | 6 | nt | 3 | 3 | 17 | 19
COc1ccc(OCc2cccc(C(=O)Nc3ccc(CN4CCCCC4)cc3)c2)cc1 | 17 | 15 | 1 | -8 | 47 | 31
COc1cccc(N2CCN(c3nc(C)cc(=O)[nH]3)CC2)c1 | 4 | -6 | 0 | 18 | -7 | -6
Cc1nc(C(=O)NC2CCCCC2)sc1C1(C)CC(c2cccnc2)=NO1 (stereo unspecified) | -15 | 1 | -1 | -5 | 2 | 61*
CC[C@@]1(O)C(=O)OCc2c1cc1n(c2=O)Cc2cc3c(N)cccc3nc2-1 | -13 | 98* | 17* | 14 | 56 | 45
O=C1NCN(c2ccccc2)C12CCN(CCCC(c1ccc(F)cc1)c1ccc(F)cc1)CC2 | 2 | 1 | -1 | nt | 78* | 44
CCNC(=O)C1CCCN1S(=O)(=O)c1ccc2ccccc2c1 (stereo unspecified) | 9 | -5 | 0 | 7 | 0 | 5
COc1cc(SC)ccc1C(=O)N1CCc2ccccc21 | -2 | nt | 0 | 6 | -2 | 11
COC(=O)c1ccc(N2NC(=O)/C(=C/c3ccc(-c4ccc(Cl)c(C(=O)O)c4)o3)C2=O)cc1 | 7 | nt | -1 | 62* | nt | -9
O=C(O)/C=C\C(=O)Nc1ccc(N2CCN(c3ccc(Cl)c(Cl)c3)CC2)cc1 | -12 | 6 | 0 | -66 | 85* | -43
CC1(C)CC(N2CCN(Cc3ccccc3)CC2)=CC(=[N+]2CCCCC2)C1 | -27 | 109* | 0 | 83* | -3 | 62*
Cn1c(O)c(/C=N/Nc2ccccc2)c(=O)n(C)c1=O | -46 | -3 | -1 | ? | 89* | -4

Compound activity deposited in PubChem by Broad Institute.
